Data set [1] concerns A549. Briefly: Antiproliferative activity against human A549 cells after 72 hrs by MTT assay. Type of data set: functional. To be noted: A549, 72 h. The gist of the method:
(§1)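 Cells grown in DMEM with 10% FBS, penicillin G, streptomycin and L-glutamine, seeded 7 x 10^3 per well, left 24 h, then exposed to scalar concentrations in complete medium for 72 h at 37 °C, 5% CO2. Viability read by MTT; IC50 taken as the concentration giving 50% inhibition of proliferation.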
In general terms: Formazan colour is commonly taken as a measure of viable cells.

Data set [2] relates to HT-29. Briefly: Inhibition of Wnt signaling in human HT29 cells assessed as inhibition of beta-catenin-mediated Tcf/Lef transcriptional activity after 24 hrs by dual luciferase reporter gene assay relative to control. To be noted: HT-29, 24 h. It counts as cell-based.
The test system of data set [3] is HT-29. The experiment in a line: Antiproliferative activity against human HT-29 cells after 72 hrs by MTT assay. It counts as functional. To be noted: HT-29, 72 h. The gist of the method: as §1
Data set [4] can be described thus: Antiproliferative activity against human fibroblasts after 72 hrs by MTT assay. It counts as cell-based, Fibroblast.
The test system of data set [5] is LoVo. The experiment in a line: Antiproliferative activity against human LoVo cells after 72 hrs by MTT assay. It counts as functional. The gist of the method:
as §1

For data set [6], the system named is HepG2. The experiment in a line: Antiproliferative activity against human HepG2 cells after 72 hrs by MTT assay. Type of data set: functional. To be noted: HepG2, 72 h. The gist of the method: as §1
Data set [7] concerns HT-29. Briefly: Inhibition of Wnt signaling in human HT29 cells assessed as inhibition of beta-catenin-mediated Tcf/Lef transcriptional activity at 25 uM after 24 hrs by dual luciferase reporter gene assay relative to control in presence of GSK-3beta inhibitor LiCl. It counts as cell-based. The gist of the method: (§2)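 HT-29 cells (1.4 x 10^4) were co-transfected with 1 µg BAT-LUX, which carries 7 TCF sites and the siamois promoter driving firefly luciferase, plus 1 µg Renilla vector. Cells were then treated at 37 °C for 24 h, with or without the GSK-3β inhibitor LiCl. Dual-Glo readout; values are the mean firefly/Renilla ratio.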
For orientation: Reporter assays use an easily measured gene product as a stand-in for the process of interest.

Data set [8] has as its system HT-29. Briefly: Inhibition of Wnt/beta-catenin signaling in human HT29 cells assessed as […] in axin2 mRNA expression at 25 uM after 24 hrs by quantitative real-time PCR assay. Type of data set: cell-based. In short, it runs like this:
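Total RNA was extracted with TRIzol from HT-29 cells treated for 24 h. Transcripts were measured by real-time RT-PCR with GUS as the reference gene, and expression was expressed relative to untreated cells.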

For data set [9], the system named is HT-29. The experiment in a line: Inhibition of Wnt signaling in human HT29 cells assessed as inhibition of beta-catenin-mediated Tcf/Lef transcriptional activity at 25 uM after 24 hrs by dual luciferase reporter gene assay relative to control. Type of data set: cell-based. In short, it runs like this:
as §2

In data set [10] the test system is HT-29. The experiment in a line: Inhibition of Wnt signaling in human HT29 cells assessed as beta-catenin dephosphorylation at S33/37/T41 residues at 25 uM after 24 hrs by Western blot analysis. Type of data set: cell-based. The gist of the method:
(§3)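 After 24 h exposure, HT-29 cells were washed in cold PBS, lysed on ice for 30 min and cleared at 15 000 g, 4 °C. 10 µg protein was run on 12% SDS-PAGE and transferred to PVDF. Blots were probed with specific primary antibodies, then peroxidase-labelled secondaries, and developed by ECL. β-actin re-probing served as the loading control.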

The subject of data set [11] is HT-29. The experiment in a line: Inhibition of Wnt signaling in human HT29 cells assessed as increase in cytoplasmic beta-catenin at 25 uM after 24 hrs by fluorescence microscopy. It counts as cell-based. In short, it runs like this:
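Cells were fixed in cold 4% formaldehyde for 15 min and stained with anti-β-catenin (mouse, 1:50), then an Alexa-conjugated secondary, with DAPI counterstain. Images were taken on a video-confocal microscope with a 60x objective.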

Data set [12] concerns HT-29. Briefly: Inhibition of Wnt/beta-catenin signaling in human HT29 cells assessed as GSK3-beta dephosphorylation at Ser21/Ser9 residues at 25 uM after 24 hrs by Western blot analysis. It counts as cell-based. In short, it runs like this: as §3
On the technique in general: Immunoblotting shows a protein as a band on a membrane.

Data set [13] has as its system HT-29. The experiment in a line: Inhibition of Wnt/beta-catenin signaling in human HT29 cells assessed as […] protein level at 25 uM after 24 hrs by Western blot analysis. Type of data set: cell-based. In short, it runs like this:
as §3

The structures appear in SMILES notation. Activity calls are given as the source filed them. The rule behind the calls is not given here.

Take `Cc1ccn2cc(-c3ccc([N+](=O)[O-])cc3)nc2c1`: the GI50 (commonly the concentration giving 50% growth inhibition) in data set [1] is 62.4 µM; in [3] it was above 100 µM. The IC50 (commonly the concentration needed to halve the response being measured) in data set [2] came to 23.1 µM.
In data set [4], `Cc1ccn2cc(-c3ccc(NCc4ccccc4)cc3)nc2c1` came in with a GI50 at 72 h above 100 µM. In data set [2], the IC50 stood at 17.8 µM. In data set [3], this compound showed a GI50 of 17.5 µM.
`Cc1ccn2cc(-c3ccc(N)cc3)nc2c1`: the 50% growth inhibitory concentration (GI50) in data set [1] was above 100 µM; in data set [3], 93.6 µM. The IC50 in data set [2] came out at 42.2 µM.
In the case of `CNc1ccc(-c2cn3c(OC)cc(OC)nc3n2)cc1`, the 50% growth inhibitory concentration (GI50) in data set [1], in data set [5], in data set [6] and in data set [3] was above 100 µM in each case. In data set [2], the IC50 was 72.2 µM.
As for `CC(=O)Nc1cc(=O)n(CC(C)C)c(SCc2ccccc2)n1`, the concentration for 50% growth inhibition (GI50) in data set [1] was 46.4 µM; in data set [5], 58.5 µM; in data set [6], 67.6 µM; in data set [3], 68.4 µM. Also, the IC50 in data set [2] worked out at 43 µM.
The corresponding values for `COc1cc(OC)n2cc(-c3ccc(N(Cc4ccccc4)Cc4ccccc4)cc3)nc2n1` are 7 µM, 61.9 µM, above 100 µM, above 100 µM and 67 µM.
As for `Nc1cc(OCc2ccccc2)nc(SCc2ccccc2)n1`, the GI50 stood at 46.2 µM in data set [1], 53.7 µM in data set [5], 49 µM in data set [6] and 53.9 µM in data set [3]. In addition, the half-maximal inhibitory concentration (IC50) in data set [2] was above 100 µM.
The corresponding values for `CCCSc1nc(NC(C)=O)cc(OCc2ccccc2)n1` are 75.7 µM, 54.9 µM, 75.1 µM, 59.9 µM and 81.8 µM.
The corresponding values for `CC(C)COc1cc(N)nc(SCc2ccccc2)n1` are 18.7 µM, 54.5 µM, 60.8 µM, 40 µM and 72.2 µM.
As for `CCCSc1nc(N)cc(OCc2ccccc2)n1`, the concentration for 50% growth inhibition (GI50) stood at 51 µM in data set [1], 54.2 µM in data set [5], 87.1 µM in data set [6] and 88.2 µM in [3]. Moreover, the half-maximal inhibitory concentration (IC50) in [2] amounted to 22.3 µM.
For `COc1cc(OC)n2cc(-c3ccc(N)cc3)nc2n1`, in that order: above 100 µM, above 100 µM, above 100 µM, above 100 µM and 14.3 µM.
As to `Cc1ccn2cc(-c3ccc(NC(=O)c4ccccc4C(=O)O)cc3)nc2c1`, the GI50 in data set [1] and in [3] was above 100 µM each time. Further, the concentration for half-maximal inhibition (IC50) in data set [2] is above 100 µM.
For the compound `COc1cc(OC)n2cc(-c3ccc(NCc4ccccc4)cc3)nc2n1`, the 50% growth inhibitory concentration (GI50) in data set [1], in data set [5], in [6] and in data set [3] was above 100 µM throughout. Besides, in data set [2], the IC50 was determined as 34.6 µM.
In the case of `O=C1[C@H](Cc2ccc(O)cc2)N2C(=O)CCN(C(=O)NCc3ccccc3)[C@H]2CN1Cc1cccc2ccccc12`, the inhibition result in data set [7], in data set [8] and in data set [9] was “Active” in each case. Also, the 50% growth inhibitory concentration (GI50) in [1] amounted to 6.1 µM; in data set [5], 15.6 µM; in data set [6] it was 12.7 µM; in data set [3], 17.2 µM. Moreover, the IC50 in [2] was 18.7 µM.
Regarding `Cc1ccc2nc(-c3ccc(NC(=O)c4ccccc4C(=O)O)cc3)cn2c1`, the inhibition result in data set [7], in [8], in data set [10], in data set [9], in [11] and in data set [13] was “Active” in each case. Besides, the GI50 is above 100 µM in data set [1], 90.7 µM in data set [5], above 100 µM in data set [6] and above 100 µM in data set [3]. Moreover, the concentration for half-maximal inhibition (IC50) in data set [2] came out at 9.7 µM. Further, in data set [12], the inhibition result is “inactive”.
In the case of `CC(=O)Nc1cc(OCc2ccccc2)nc(SCc2ccccc2)n1`, the GI50 in data set [1] turned out to be 35.2 µM; in data set [5], 40 µM; in [6], 42.9 µM; in data set [3] it was 65.8 µM. Besides, in [2], the 50% inhibitory concentration (IC50) worked out at 46.2 µM.
For `CC(C)Cn1c(SCc2ccccc2)nc(N)cc1=O`, in that order: 83.3 µM, 68 µM, 77 µM, above 100 µM and 30.7 µM.
Regarding `COc1cc(OC)n2cc(-c3ccc([N+](=O)[O-])cc3)nc2n1`, the GI50 in data set [1] is 36.6 µM; in data set [5], 70.6 µM; in [6], 35.9 µM; in [3], above 100 µM. The IC50 in data set [2] is 57.8 µM.
For the compound `Cc1ccc2nc(-c3ccc(N(Cc4ccccc4)Cc4ccccc4)cc3)cn2c1`, the figures for the GI50 in [1] and in data set [3] were 60 µM and 37.6 µM, respectively. The IC50 in [2] turned out to be 19.5 µM.
Turning to `CC(=O)Nc1cc(OCC(C)C)nc(SCc2ccccc2)n1`, the GI50 in data set [1] is 19.9 µM; in data set [5], 53.9 µM; in [6], 64.4 µM; in data set [3], 35.7 µM. The half-inhibitory concentration (IC50) in data set [2] is above 100 µM.
For `Nc1cc(=O)n(Cc2ccccc2)c(SCc2ccccc2)n1`, in that order: above 100 µM, 84.9 µM, 97.8 µM, 100 µM and 54.3 µM.
For the compound `Cc1ccc2nc(-c3ccc([N+](=O)[O-])cc3)cn2c1`, the inhibition result in data set [7], in data set [8], in data set [9] and in [11] was “Active” throughout. In addition, the GI50 in data set [1], in [5], in data set [6] and in data set [3] was above 100 µM throughout. The IC50 in data set [2] worked out at 6.2 µM. The inhibition entry in data set [12] is “inactive”.
As for `Cc1cc(OCc2ccccc2)n2cc(-c3ccc([N+](=O)[O-])cc3)nc2n1`, the GI50 in data set [1] is 71 µM; in data set [5], 74.9 µM; in data set [6], above 100 µM; in data set [3] it was above 100 µM. In addition, the IC50 in [2] is 16.1 µM.
Consider `Cc1ccc2nc(-c3ccc(N)cc3)cn2c1`, for which the GI50 in data set [1] was above 100 µM; in data set [5], 65.2 µM; in data set [6] it was above 100 µM; in [3], 82.9 µM. Moreover, the half-inhibitory concentration (IC50) in data set [2] was 52.6 µM.

Source of the values: ChEMBL document CHEMBL3286382, “Synthesis and biological evaluation of imidazo[1,2-a]pyrimidines and imidazo[1,2-a]pyridines as new inhibitors of the Wnt/β-catenin signaling” (Eur J Med Chem, 2014).
